Measurements gathered from unrelated publications.
Lines come from different studies, so protocols differ.
COQ8A: Atypical kinase COQ8A, mitochondrial (COQ8A, Homo sapiens, UniProt Q8NI60)
PI4KA: Phosphatidylinositol 4-kinase alpha (PI4KA, Homo sapiens, UniProt P42356)
HTR5A: 5-hydroxytryptamine receptor 5A (HTR5A, Homo sapiens, UniProt P47898)

The inhibition of `CS(=O)(=O)Nc1cccc(-c2csc(NC(=O)CSc3nc4nccnc4c(=O)n3CCc3ccccc3)n2)c1` is reported as 14% (COQ8A; enzyme activity, inhibitor; 10 µM).
`CCN1CCN(Cc2ccc(NC(=O)c3ccc(C)c(Oc4ccnc5[nH]ccc45)c3)cc2C(F)(F)F)CC1` gave an inhibition of -10.4% (PI4KA; target engagement in cells, inhibitor, chemoproteomics; Huh-7; 10 µM).
`CCCNc1nc2ccccc2n1Cc1ccc(Cl)cc1` has an inhibition of 24.8% (HTR5A; ligand displacement; 10 µM).
For `O=C(c1ccc(F)cc1)N(Cc1ccccc1)C1CCCCC1`, the inhibition was 1% (D(4) dopamine receptor (DRD4, Homo sapiens, UniProt P21917, del265-296); cell-free assay; 10 µM).
`O=C(CSc1nc2nccnc2c(=O)n1CCc1ccccc1)Nc1ccccc1` has an inhibition of less than 20% (PI4KA; enzyme activity, inhibitor; 10 µM).
`Cn1cnc(Br)c1C1=CN(c2ncnc3[nH]cnc23)CCS1` gave an inhibition of 92.8% (Mitogen-activated protein kinase kinase kinase 19 (MAP3K19, Homo sapiens, UniProt Q56UN5); enzyme activity, inhibitor, radiometric; 2 µM).
With `CC(C)C[C@H](NC(=O)[C@H](CC(C)C)NC(=O)CNC(=O)[C@H](C)NC(=O)[C@H](C)NC(=O)[C@H](CCCNC(=N)N)NC(=O)CNC(=O)CCCCNC(=O)[C@H](CCCCN)NC(=O)[C@H]1CCCN1C(=O)[C@H](CCCCN)NC(=O)[C@H](CCCCN)NC(=O)[C@H](CCCCN)NC(=O)[C@H](CCCCN)NC(=O)[C@H](Cc1ccc(O)cc1)NC(=O)[C@@H](N)Cc1c[nH]c2ccccc12)C(N)=O` the inhibition was 95% (Neuropeptides B/W receptor type 1 (NPBWR1, Homo sapiens, UniProt P48145); calcium signal, antagonist; 10 µM).
`CN1CC(Oc2cnc(C#N)cc2-c2ccn3nc(NC(=O)C4CC4)cc3c2)C1` has an inhibition of 9% (Tribbles homolog 2 (TRIB2, Homo sapiens, UniProt Q92519); enzyme activity, inhibitor; 1 µM).
The inhibition of `O=C(Oc1nsnc1N1CCC(c2ccccc2)CC1)N1CCCCC1` is reported as 41% (Monoacylglycerol lipase ABHD6 (ABHD6, Homo sapiens, UniProt Q9BV23); enzyme activity, inhibitor, fluorescence; 1 µM, lysate).
For `COc1cc2c3c(c1OC)-c1cc4c(cc1CC3N(CC1CC1)CC2c1ccccc1)OCO4` (stereo not shown), the inhibition was -18.2% (HTR5A; ligand displacement, radioligand; 10 µM).
The inhibition of `N#Cc1cc(Cn2c(N3CCCC3)nc3ccccc32)ccc1F` is reported as -15% (HTR5A; ligand displacement; 10 µM).
With `O=C(CSc1nc2nccnc2c(=O)n1CCc1ccccc1)Nc1nccs1` the inhibition was 10% (COQ8A; enzyme activity, inhibitor; 10 µM).
`CCN(CC)c1ccc(C2Nc3ccc(C(=O)c4ccccc4)cc3NC3=C2C(=O)CC(C)(C)C3)cc1` (stereo not shown) has an inhibition of 100% (D(4) dopamine receptor (DRD4, Homo sapiens, UniProt P21917); ligand displacement, radioligand; 10 µM).
